From ChEMBL document CHEMBL1135409, “Structure-activity relationships of a novel class of endothelin-A receptor antagonists and discovery of potent and selective receptor antagonist, 2-(benzo[1,3]dioxol-5-yl)-6-isopropyloxy-4-(4-methoxyphenyl)-2H-chromene-3-carboxylic acid (S-1255). 1. Study on structure-activity relationships and …” (J Med Chem, 2002)

Assays:
[1] = target: T1, Endothelin receptor type B (Sus scrofa, UniProt P35463); experiment: Binding affinity to endothelin B receptor measured by inhibition of [125I]ET-3 binding recombinant pig ET-B receptor expressed in COS-7 cells; type: cell-based
T1 sequence (P35463 whole entry): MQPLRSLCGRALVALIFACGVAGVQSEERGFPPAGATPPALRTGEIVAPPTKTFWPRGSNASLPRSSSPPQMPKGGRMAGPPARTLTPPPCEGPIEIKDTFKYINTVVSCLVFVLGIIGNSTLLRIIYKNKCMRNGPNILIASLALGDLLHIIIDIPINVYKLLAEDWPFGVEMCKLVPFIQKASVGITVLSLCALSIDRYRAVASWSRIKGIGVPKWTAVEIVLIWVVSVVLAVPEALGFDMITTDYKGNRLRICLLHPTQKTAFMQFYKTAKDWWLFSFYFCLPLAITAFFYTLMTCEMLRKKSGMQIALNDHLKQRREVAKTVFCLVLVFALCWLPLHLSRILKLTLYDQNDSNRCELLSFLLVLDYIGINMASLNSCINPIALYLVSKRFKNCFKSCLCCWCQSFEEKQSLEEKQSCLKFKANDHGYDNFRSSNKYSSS
How it was run: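 COS cells transfected with porcine ETB cDNA, in Hank's solution with 20 mM HEPES and protease inhibitors. Stopped by filtration on GF/C filters presoaked in 1% polyethylenimine, washed with 50 mM Tris-HCl pH 7.4, then counted. Nonspecific binding taken with 0.1 μM ET-3.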

[2] = Ratio of inhibitory concentrations at ET-B receptor relative to that of ET-A receptor
Endothelin-1 receptor = target: T2, Endothelin-1 receptor (Rattus norvegicus, UniProt P26684); experiment: Binding affinity for endothelin A receptor by inhibition of [125I]ET1 binding in rat aorta smooth muscle cells; type: tissue-based
T2 sequence (P26684 whole entry): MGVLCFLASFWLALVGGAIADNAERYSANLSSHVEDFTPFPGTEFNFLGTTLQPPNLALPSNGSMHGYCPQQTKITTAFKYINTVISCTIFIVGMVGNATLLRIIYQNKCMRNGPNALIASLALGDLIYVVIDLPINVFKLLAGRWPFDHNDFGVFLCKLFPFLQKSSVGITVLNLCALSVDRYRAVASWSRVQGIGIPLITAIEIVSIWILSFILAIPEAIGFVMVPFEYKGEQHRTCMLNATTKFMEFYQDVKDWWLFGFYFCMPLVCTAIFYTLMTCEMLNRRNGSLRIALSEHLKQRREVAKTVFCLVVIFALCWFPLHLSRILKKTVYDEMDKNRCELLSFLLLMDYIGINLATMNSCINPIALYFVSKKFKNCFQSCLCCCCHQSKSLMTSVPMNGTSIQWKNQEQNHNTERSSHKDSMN

IC50 [1] [µM]	Ratio [2]	IC50 (Endothelin-1 receptor) [µM]	Structure (SMILES)
0.54	7.3	0.074	COc1ccc(C2=C(C(=O)O)C(c3ccc4c(c3)OCO4)Oc3ccc(OC)cc32)cc1 (stereo unspecified)
0.043	–	–	CCCCOc1ccc2c(c1)C(c1ccc3c(c1)OCO3)=C(C(=O)O)C(c1ccc(OC)cc1)O2 (stereo unspecified)
6.4	700	0.0091	COC1=C(C(=O)O)C(c2ccc3c(c2)OCO3)Oc2ccc(OC(C)C)cc21 (stereo unspecified)
2.3	2.4	0.97	CCCOc1ccc2c(c1)OC(c1ccc3c(c1)OCO3)C(C(=O)O)=C2c1ccc(OC)cc1 (stereo unspecified)
6.9	–	0.53	Cc1ccc(C2=C(C(=O)O)C(c3ccc4c(c3)OCO4)Oc3ccccc32)cc1 (stereo unspecified)
0.035	–	0.018	CCCCOc1ccc2c(c1)C(c1ccc3c(c1)OCO3)=C(C(=O)O)C(c1ccc(OC)cc1OC)O2 (stereo unspecified)
2.7	–	–	CC(C)Oc1ccc2c(c1)C(c1ccc3c(c1)OCO3)=C(C(=O)O)C(c1ccc(C(C)C)cc1)O2 (stereo unspecified)
0.16	–	0.35	CCCCOc1ccc2c(c1)C(c1ccc3c(c1)OCO3)=C(C(=O)O)C(c1cccc(OC)c1)O2 (stereo unspecified)
–	–	0.00033	C=CCCCOC1=C(C(=O)O)C(c2ccc3c(c2)OCO3)Oc2ccc(OC(C)C)cc21 (stereo unspecified)
3.5	670	0.0052	COC1=C(C(=O)O)[C@@H](c2ccc3c(c2)OCO3)Oc2ccc(OC(C)C)cc21
0.072	–	0.22	CCCOc1ccc2c(c1)C(c1ccc3c(c1)OCO3)=C(C(=O)O)C(c1ccc(OC)cc1)O2 (stereo unspecified)
0.13	7.6	0.017	CCCCOc1ccc2c(c1)C(c1ccc(OC)cc1)=C(C(=O)O)C(c1ccc3c(c1)OCO3)O2 (stereo unspecified)
0.75	–	0.0049	CC(C)Oc1ccc2c(c1)C(c1ccc(C(C)C)cc1)=C(C(=O)O)C(c1ccc3c(c1)OCO3)O2 (stereo unspecified)
> 100	–	67	O=C(O)C1=Cc2ccccc2OC1c1ccc2c(c1)OCO2 (stereo unspecified)
2.8	–	0.0022	CCOC1=C(C(=O)O)C(c2ccc3c(c2)OCO3)Oc2ccc(OC(C)C)cc21 (stereo unspecified)
–	–	0.048	CCCCC1=C(C(=O)NS(C)(=O)=O)C(c2ccc3c(c2)OCO3)Oc2ccc(OC(C)C)cc21 (stereo unspecified)
0.76	–	0.13	CCCCOc1ccc2c(c1)C(c1ccc3c(c1)OCO3)=C(C(=O)O)C(c1ccccc1OC)O2 (stereo unspecified)
0.52	260	0.002	CCCCOC1=C(C(=O)O)C(c2ccc3c(c2)OCO3)Oc2ccc(OCCC)cc21 (stereo unspecified)
2.2	–	4.8	CCCCOc1ccc2c(c1)C(c1ccc3c(c1)OCO3)=C(C(=O)O)C(c1ccc(OC3CCCC3)cc1)O2 (stereo unspecified)
> 100	> 60	–	CC(C)Oc1ccc2c(c1)C=C(C(=O)O)[C@H](c1ccc3c(c1)OCO3)O2
31	–	2.2	COc1ccccc1C1=C(C(=O)O)C(c2ccc3c(c2)OCO3)Oc2ccccc21 (stereo unspecified)
0.47	160	0.003	CCCCOC1=C(C(=O)O)C(c2ccc3c(c2)OCO3)Oc2ccc(OCCCC)cc21 (stereo unspecified)

IC50 [1] [µM]	Ratio [2]	IC50 (Endothelin-1 receptor) [µM]	Structure (SMILES)
15	–	0.29	CCOC1=C(C(=O)O)C(c2ccc3c(c2)OCO3)Oc2ccccc21 (stereo unspecified)
0.17	–	0.0032	CC(C)Oc1ccc2c(c1)C(c1ccc3c(c1)OCO3)=C(C(=O)O)C(c1ccc3c(c1)OCO3)O2 (stereo unspecified)
6	–	–	CCCCOC1=C(C(=O)O)C(c2ccc3c(c2)OCO3)Oc2cccc(OCCC)c21 (stereo unspecified)
1.1	–	0.029	CCCCCOC1=C(C(=O)O)C(c2ccc3c(c2)OCO3)Oc2ccccc21 (stereo unspecified)
0.2	–	0.003	COc1ccc(CCOC2=C(C(=O)O)C(c3ccc4c(c3)OCO4)Oc3ccc(OC(C)C)cc32)cc1 (stereo unspecified)
0.47	–	0.0016	COc1cccc(C2=C(C(=O)O)C(c3ccc4c(c3)OCO4)Oc3ccc(OC(C)C)cc32)c1 (stereo unspecified)
3.5	–	0.003	COc1ccccc1C1=C(C(=O)O)C(c2ccc3c(c2)OCO3)Oc2ccc(OC(C)C)cc21 (stereo unspecified)
1.6	–	0.16	CCCCOc1ccc2c(c1)C(c1ccc3c(c1)OCO3)=C(C(=O)O)C(c1cc(OC)ccc1OC)O2 (stereo unspecified)
–	–	0.63	COc1ccc(C2=C(C(N)=O)C(c3ccc4c(c3)OCO4)Oc3ccc(OC(C)C)cc32)cc1 (stereo unspecified)
52	160	0.33	CC(C)Oc1ccc2c(c1)C=C(C(=O)O)C(c1ccc3c(c1)OCO3)O2 (stereo unspecified)
0.22	50	0.0044	CCCOc1ccc2c(c1)C(c1ccc(OC)cc1)=C(C(=O)O)C(c1ccc3c(c1)OCO3)O2 (stereo unspecified)
0.79	13	0.062	COc1ccc(C2=C(C(=O)O)C(c3ccc4c(c3)OCO4)Oc3ccc(OCc4ccccc4)cc32)cc1 (stereo unspecified)
4.8	–	0.0041	CC(C)Oc1ccc2c(c1)C(c1ccc(O)cc1)=C(C(=O)O)C(c1ccc3c(c1)OCO3)O2 (stereo unspecified)
7.6	–	0.13	CCCCCCCCCCOC1=C(C(=O)O)C(c2ccc3c(c2)OCO3)Oc2ccc(OC(C)C)cc21 (stereo unspecified)
1.6	380	0.0042	CCCCOC1=C(C(=O)O)C(c2ccc3c(c2)OCO3)Oc2ccc(OCC)cc21 (stereo unspecified)
2.1	–	0.083	CC(C)c1ccc(C2=C(C(=O)O)C(c3ccc4c(c3)OCO4)Oc3ccccc32)cc1 (stereo unspecified)
3.4	–	0.0013	COc1ccc([C@@H]2c3cc(OC(C)C)ccc3O[C@H](c3ccc4c(c3)OCO4)[C@H]2C(=O)O)cc1
–	–	0.0018	COc1ccc(C2=C(C(=O)NS(C)(=O)=O)C(c3ccc4c(c3)OCO4)Oc3ccc(OC(C)C)cc32)cc1 (stereo unspecified)
> 100	–	0.78	O=C(O)C1=C(c2ccccc2)c2ccccc2OC1c1ccc2c(c1)OCO2 (stereo unspecified)
–	–	> 10	CCCCC1=C(C(=O)OC)C(c2ccc3c(c2)OCO3)Oc2ccc(OC(C)C)cc21 (stereo unspecified)
5.8	–	0.8	O=C(O)C1=C(c2ccc(Cl)cc2)c2ccccc2OC1c1ccc2c(c1)OCO2 (stereo unspecified)
0.71	–	0.35	O=C(O)C1=C(c2ccc3c(c2)OCO3)c2ccccc2OC1c1ccc2c(c1)OCO2 (stereo unspecified)

IC50 [1] [µM]	Ratio [2]	IC50 (Endothelin-1 receptor) [µM]	Structure (SMILES)
0.4	–	0.81	CCCCOc1ccc2c(c1)C(c1ccc3c(c1)OCO3)=C(C(=O)O)C(c1ccc(OC)c(OC)c1)O2 (stereo unspecified)
0.41	–	0.0047	CCCCCCCOC1=C(C(=O)O)C(c2ccc3c(c2)OCO3)Oc2ccc(OC(C)C)cc21 (stereo unspecified)
4	–	–	COc1ccc(C2=C(C(=O)O)C(c3ccc4c(c3)OCO4)Oc3c(OC)cccc32)cc1 (stereo unspecified)
5.8	–	0.0068	CC(C)Oc1ccc2c(c1)C(OCCCC#N)=C(C(=O)O)C(c1ccc3c(c1)OCO3)O2 (stereo unspecified)
–	–	0.008	CC(C)Oc1ccc2c(c1)C(c1ccc(F)cc1)=C(C(=O)O)C(c1ccc3c(c1)OCO3)O2 (stereo unspecified)
–	–	0.41	CCCCC1=C(C(N)=O)C(c2ccc3c(c2)OCO3)Oc2ccc(OC(C)C)cc21 (stereo unspecified)
–	–	0.077	CCCC[C@@H]1c2cc(OC(C)C)ccc2O[C@H](c2ccc3c(c2)OCO3)[C@H]1C(=O)O
–	–	> 10	COC(=O)C1=C(c2ccc(OC)cc2)c2cc(OC(C)C)ccc2OC1c1ccc2c(c1)OCO2 (stereo unspecified)
0.08	–	0.043	CCCOc1ccc2c(c1)C(c1ccc3c(c1)OCO3)=C(C(=O)O)C(c1ccc3c(c1)OCO3)O2 (stereo unspecified)
–	840	–	CCCCC1=C(C(=O)O)C(c2ccc3c(c2)OCO3)Oc2ccc(OC(C)C)cc21 (stereo unspecified)
–	–	0.003	CC(C)Oc1ccc2c(c1)C(c1ccccc1)=C(C(=O)O)C(c1ccc3c(c1)OCO3)O2 (stereo unspecified)
0.6	–	0.0063	CC(C)Oc1ccc2c(c1)C(c1ccc(OCc3ccccc3)cc1)=C(C(=O)O)C(c1ccc3c(c1)OCO3)O2 (stereo unspecified)
–	–	0.00032	COc1ccc(CC2=C(C(=O)O)C(c3ccc4c(c3)OCO4)Oc3ccc(OC(C)C)cc32)cc1 (stereo unspecified)
2.8	–	–	CCCCOC1=C(C(=O)O)C(c2ccc3c(c2)OCO3)Oc2cc(OCCC)ccc21 (stereo unspecified)
–	–	0.018	CCCCC1=C(c2nnn[nH]2)C(c2ccc3c(c2)OCO3)Oc2ccc(OC(C)C)cc21 (stereo unspecified)
–	1900	–	CCCCOC1=C(C(=O)O)C(c2ccc3c(c2)OCO3)Oc2ccc(OC(C)C)cc21 (stereo unspecified)
–	–	0.00051	COc1ccc(C2=C(C(=O)O)C(c3ccc4c(c3)OCO4)Oc3ccc(OC(C)C)cc32)cc1 (stereo unspecified)
3.6	–	5.2	CCCCOc1ccc(C2Oc3ccc(OCCCC)cc3C(c3ccc4c(c3)OCO4)=C2C(=O)O)cc1 (stereo unspecified)
7.2	–	0.012	CC(C)Oc1ccc2c(c1)C(Cl)=C(C(=O)O)C(c1ccc3c(c1)OCO3)O2 (stereo unspecified)
2.8	–	0.7	COc1cccc(C2=C(C(=O)O)C(c3ccc4c(c3)OCO4)Oc3ccccc32)c1 (stereo unspecified)
10	–	0.16	CCCOC1=C(C(=O)O)C(c2ccc3c(c2)OCO3)Oc2ccccc21 (stereo unspecified)
